Assay results reported in ChEMBL document CHEMBL1129970, “Biologically active conformer of the effector region of human C5a and modulatory effects of N-terminal receptor binding determinants on activity” (J Med Chem, 1997).
One block for each compound: values may come before it.

What was measured:
Homo sapiens [1] = organism: Homo sapiens; assay: Effective concentration to stimulate beta-glucuronidase release from human polymorphonuclear cells (PMN) (n=4); assay type: functional
Procedure, shortened: (§1)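 Human PMNs pretreated with cytochalasin B (5 μg/mL, 10 min, 37 °C), then 10⁶ cells stimulated for 60 min at 37 °C. β-Glucuronidase in the supernatant is assayed with 0.01 M p-nitrophenyl β-D-glucuronide (0.1 M acetate, pH 4, 18 h) in triplicate. Reaction stopped with glycine pH 10 and read at 415 nm. pD2 is taken from dose–response curves against the C5a EC50. Efficacy is given relative to C5a maximum (100%).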

Homo sapiens [2] = organism: Homo sapiens; assay: Effective concentration to induce smooth muscle contraction in human fetal artery; assay type: functional; details: Muscle tissue
Procedure, shortened: (§2)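 Human fetal artery smooth muscle contraction; full dose–response curves for recombinant human C5a or each peptide in the same tissue preparation. EC50 is the concentration giving 50% of the maximal response, read relative to the C5a maximum. pD2 = −log EC50 (M), averaged per peptide ± SE. Log potency ratio pD2(C5a) − pD2(peptide) is computed within each experiment. Relative potency = antilog(−Δ) × 100.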

Homo sapiens [3] = organism: Homo sapiens; assay: Log potency ratio [pD2(C5a)-pD2(peptide)] was determined in human fetal artery; assay type: functional; procedure, shortened: as §2
Homo sapiens [4] = organism: Homo sapiens; assay: Log potency ratio [pD2(C5a)-pD2(peptide)] was determined in human polymorphonuclear cells (PMN) (n=5); assay type: functional; procedure, shortened: as §1
Homo sapiens [5] = organism: Homo sapiens; assay: Relative potency of peptide for human fetal artery was determined; assay type: functional; procedure, shortened: as §2
[6] = Selectivity of peptide was determined from antilog[pD2(fetal artery)-pD2 (PMN enzyme release)] (n=11); assay type: functional
Procedure, shortened: (§3)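 Selectivity = antilog[pD2(fetal artery) − pD2(PMN β-glucuronidase release)]. pD2 values come from full dose–response curves in each assay, each generated alongside C5a.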

Homo sapiens [7] = organism: Homo sapiens; assay: Spasmogenic activity was measured by the ability to induce smooth muscle contraction in human fetal artery; assay type: functional, Muscle tissue; procedure, shortened: as §2
Homo sapiens [8] = organism: Homo sapiens; assay: Maximum efficacy relative to C5a (100%) for human polymorphonuclear cells (PMN) was determined (n=5); assay type: functional; procedure, shortened: as §1
Homo sapiens [9] = organism: Homo sapiens; assay: Tested for the ability to stimulate beta-glucuronidase release from human polymorphonuclear cells (PMN) (n=5); assay type: functional; procedure, shortened: as §1
Homo sapiens [10] = organism: Homo sapiens; assay: Relative potency of peptide to stimulate beta-glucuronidase release from human polymorphonuclear cells (PMN) (n=5); assay type: functional; procedure, shortened: as §1
Homo sapiens [11] = organism: Homo sapiens; assay: Effective concentration to stimulate beta-glucuronidase release from human polymorphonuclear cells (PMN) (n=5); assay type: functional; procedure, shortened: as §1
Homo sapiens [12] = organism: Homo sapiens; assay: Log potency ratio [pD2(C5a)-pD2(peptide)] was determined in human polymorphonuclear cells (PMN) (n=4); assay type: functional; procedure, shortened: as §1
Homo sapiens [13] = organism: Homo sapiens; assay: Maximum efficacy relative to C5a (100%) for human polymorphonuclear cells (PMN) was determined (n=4); assay type: functional; procedure, shortened: as §1
Homo sapiens [14] = organism: Homo sapiens; assay: Tested for the ability to stimulate beta-glucuronidase release from human polymorphonuclear cells (PMN) (n=4); assay type: functional; procedure, shortened: as §1
Homo sapiens [15] = organism: Homo sapiens; assay: Relative potency of peptide to stimulate beta-glucuronidase release from human polymorphonuclear cells (PMN) (n=4); assay type: functional; procedure, shortened: as §1
[16] = Selectivity of peptide was determined from antilog[pD2(fetal artery)-pD2 (PMN enzyme release)] (n=10); assay type: functional; procedure, shortened: as §3

- EC50 (Homo sapiens [1]): 4900 nM
- EC50 (Homo sapiens [2]): 100 nM
Compound: CSCC[C@H](NC(=O)[C@@H]1CCCN1C(=O)[C@H](CCCCN)NC(=O)[C@H](Cc1ccccc1)NC(=O)[C@H](CO)NC(=O)[C@H](Cc1ccc(O)cc1)NC(=O)CCCCCNC(=O)[C@H](CCCCN)NC(=O)CNC(=O)[C@@H](N)CCCCN)C(=O)N1CCC[C@H]1C(=O)N[C@@H](CC(C)C)C(=O)N[C@H](C)C(=O)N[C@@H](CCCN=C(N)N)C(=O)O

- EC50 (Homo sapiens [1]): 6700 nM
- EC50 (Homo sapiens [2]): 100 nM
Compound: CSCC[C@H](NC(=O)[C@@H]1CCCN1C(=O)[C@H](CCCCN)NC(=O)[C@H](Cc1ccccc1)NC(=O)[C@H](CO)NC(=O)[C@H](Cc1ccc(O)cc1)NC(=O)CCCCCNC(=O)[C@H](CCCCN)NC(=O)CNC(=O)[C@H](CCCCN)NC(=O)CNC(=O)[C@@H](N)CCCCN)C(=O)N1CCC[C@H]1C(=O)N[C@@H](CC(C)C)C(=O)N[C@H](C)C(=O)N[C@@H](CCCN=C(N)N)C(=O)O

Compound: CSCC[C@H](NC(=O)[C@@H]1CCCN1C(=O)[C@H](CCCCN)NC(=O)[C@H](Cc1ccccc1)NC(=O)[C@H](CO)NC(=O)[C@H](Cc1ccc(O)cc1)NC(=O)CCCCCNC(=O)[C@H](Cc1c[nH]c2ccccc12)NC(=O)[C@@H](N)CCCCN)C(=O)N1CCC[C@H]1C(=O)N[C@@H](CC(C)C)C(=O)N[C@H](C)C(=O)N[C@@H](CCCN=C(N)N)C(=O)O [listing 1 of 2 here]
- Mean log concentration ratio (Homo sapiens [3]): 0.86
- Mean log concentration ratio (Homo sapiens [4]): 1.72
- Potency (Homo sapiens [5]): 14%
- Selectivity [6]: 32
- pD2 (Homo sapiens [7]): 7.11
- C5a max (Homo sapiens [8]): 134%
- pD2 (Homo sapiens [9]): 5.6
- Potency (Homo sapiens [10]): 1.9%

- EC50 (Homo sapiens [1]): 2000 nM
- EC50 (Homo sapiens [2]): 70 nM
Compound: CSCC[C@H](NC(=O)[C@@H]1CCCN1C(=O)[C@H](CCCCN)NC(=O)[C@H](Cc1ccccc1)NC(=O)[C@H](CO)NC(=O)[C@H](Cc1ccc(O)cc1)NC(=O)CNC(=O)CNC(=O)CNC(=O)[C@H](CCCCN)NC(=O)CNC(=O)[C@H](CCCCN)NC(=O)CNC(=O)[C@@H](N)CCCCN)C(=O)N1CCC[C@H]1C(=O)N[C@@H](CC(C)C)C(=O)N[C@H](C)C(=O)N[C@@H](CCCN=C(N)N)C(=O)O

- EC50 (Homo sapiens [2]): 100 nM
- EC50 (Homo sapiens [11]): 2500 nM
Compound: CSCC[C@H](NC(=O)[C@@H]1CCCN1C(=O)[C@H](CCCCN)NC(=O)[C@H](Cc1ccccc1)NC(=O)[C@H](CO)NC(=O)[C@H](Cc1ccc(O)cc1)NC(=O)CCCCCNC(=O)[C@H](Cc1c[nH]c2ccccc12)NC(=O)[C@@H](N)CCCCN)C(=O)N1CCC[C@H]1C(=O)N[C@@H](CC(C)C)C(=O)N[C@H](C)C(=O)N[C@@H](CCCN=C(N)N)C(=O)O [listing 2 of 2 here]

- EC50 (Homo sapiens [1]): 3900 nM
- EC50 (Homo sapiens [2]): 200 nM
Compound: CSCC[C@H](NC(=O)[C@@H]1CCCN1C(=O)[C@H](CCCCN)NC(=O)[C@H](Cc1ccccc1)NC(=O)[C@H](CO)NC(=O)[C@H](Cc1ccc(O)cc1)NC(=O)[C@H](CCCCN)NC(=O)CNC(=O)[C@H](CCCCN)NC(=O)CNC(=O)[C@@H](N)CCCCN)C(=O)N1CCC[C@H]1C(=O)N[C@@H](CC(C)C)C(=O)N[C@H](C)C(=O)N[C@@H](CCCN=C(N)N)C(=O)O [listing 1 of 2 here]

Compound: CSCC[C@H](NC(=O)[C@@H]1CCCN1C(=O)[C@H](CCCCN)NC(=O)[C@H](Cc1ccccc1)NC(=O)[C@H](CO)NC(=O)[C@H](Cc1ccc(O)cc1)NC(=O)[C@H](CCCCN)NC(=O)CNC(=O)[C@H](CCCCN)NC(=O)CNC(=O)[C@@H](N)CCCCN)C(=O)N1CCC[C@H]1C(=O)N[C@@H](CC(C)C)C(=O)N[C@H](C)C(=O)N[C@@H](CCCN=C(N)N)C(=O)O [listing 2 of 2 here]
- Mean log concentration ratio (Homo sapiens [3]): 1.2
- Mean log concentration ratio (Homo sapiens [12]): 2.05
- Potency (Homo sapiens [5]): 6.2%
- C5a max (Homo sapiens [13]): 198%
- pD2 (Homo sapiens [7]): 6.81
- pD2 (Homo sapiens [14]): 5.4
- Potency (Homo sapiens [15]): 0.9%
- Selectivity [16]: 26
